Type in all cases: cell-based
Series [1] addresses T1, NPC1-like intracellular cholesterol transporter 1 (Homo sapiens) (UniProt Q9UHC9).
T1 sequence (whole entry): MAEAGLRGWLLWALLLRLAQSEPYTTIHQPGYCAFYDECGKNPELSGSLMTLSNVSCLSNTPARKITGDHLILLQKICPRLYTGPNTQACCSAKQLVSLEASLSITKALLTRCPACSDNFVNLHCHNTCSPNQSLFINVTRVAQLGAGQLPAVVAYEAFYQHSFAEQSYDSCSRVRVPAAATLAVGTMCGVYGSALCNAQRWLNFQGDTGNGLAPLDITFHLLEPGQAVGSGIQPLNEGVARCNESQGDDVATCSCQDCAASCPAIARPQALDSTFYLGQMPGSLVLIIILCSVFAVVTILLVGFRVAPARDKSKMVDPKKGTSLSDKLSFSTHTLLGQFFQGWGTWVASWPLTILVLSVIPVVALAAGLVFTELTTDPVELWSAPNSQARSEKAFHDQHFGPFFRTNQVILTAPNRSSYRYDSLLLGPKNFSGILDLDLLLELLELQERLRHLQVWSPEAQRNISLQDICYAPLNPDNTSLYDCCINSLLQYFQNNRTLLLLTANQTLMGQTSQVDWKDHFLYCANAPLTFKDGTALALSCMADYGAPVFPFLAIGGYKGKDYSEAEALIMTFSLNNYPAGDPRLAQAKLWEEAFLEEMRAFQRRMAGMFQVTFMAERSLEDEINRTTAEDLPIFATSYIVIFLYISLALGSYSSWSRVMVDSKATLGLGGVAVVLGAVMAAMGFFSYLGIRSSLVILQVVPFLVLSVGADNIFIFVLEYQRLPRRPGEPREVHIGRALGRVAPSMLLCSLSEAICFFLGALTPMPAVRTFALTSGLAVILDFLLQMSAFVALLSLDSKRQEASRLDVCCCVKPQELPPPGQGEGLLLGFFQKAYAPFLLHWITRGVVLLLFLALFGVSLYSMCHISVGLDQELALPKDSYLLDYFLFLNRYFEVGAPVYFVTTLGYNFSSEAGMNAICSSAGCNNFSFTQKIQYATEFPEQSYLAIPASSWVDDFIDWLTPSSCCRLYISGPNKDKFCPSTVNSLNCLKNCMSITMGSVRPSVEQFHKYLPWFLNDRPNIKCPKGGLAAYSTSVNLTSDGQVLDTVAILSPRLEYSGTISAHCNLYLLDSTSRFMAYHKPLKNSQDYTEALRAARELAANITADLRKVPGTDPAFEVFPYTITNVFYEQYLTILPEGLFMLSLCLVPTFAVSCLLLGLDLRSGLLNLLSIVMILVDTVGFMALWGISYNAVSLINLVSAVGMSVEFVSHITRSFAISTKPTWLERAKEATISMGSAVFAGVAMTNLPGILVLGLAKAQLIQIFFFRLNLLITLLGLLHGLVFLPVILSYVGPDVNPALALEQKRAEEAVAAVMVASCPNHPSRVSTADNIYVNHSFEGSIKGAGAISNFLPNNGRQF
The experiment in a line: Binding affinity to human GFP-tagged NPC1L1 L1072T/L1168I mutant expressed in HEK293 cells assessed as localization to plasma membrane at 30 uM after 24 hrs by fluorescence microscopic analysis. Summed up: (§1)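 HEK293 cells stably expressing EGFP-tagged NPC1L1 L1072T/L1168I were plated on poly-D-lysine-coated glass-bottomed wells (20 µg/mL in PBS) and grown 24 h. They were then exposed to compound at 10 or 30 µM (0.1% final DMSO) and fixed in 3.7% formaldehyde-PBS. Read-out was % of EGFP signal localized to the plasma membrane.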

For series [2], the target named is T1, NPC1-like intracellular cholesterol transporter 1 (Homo sapiens). The experiment in a line: Binding affinity to human GFP-tagged NPC1L1 L1072T/L1168I mutant expressed in HEK293 cells assessed as localization to plasma membrane at 10 uM after 24 hrs by fluorescence microscopic analysis. Summed up:
as §1

The test system of a further series is HEK293. The experiment in a line: Cytotoxicity against HEK293 cells transfected with human GFP-tagged NPC1L1 L1072T/L1168I mutant at 30 uM. Conditions: hek293, 30 µM.
Series [3] has as its target T1, NPC1-like intracellular cholesterol transporter 1 (Homo sapiens). In words: Binding affinity to human EGFP-tagged full-length NPC1L1 L1072T/L1168I mutant expressed in HEK293 cells assessed as protein stabilization after 24 hrs by fluorescence assay. Summed up: (§2)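 Steady-state levels of full-length or NTD-deleted NPC1L1 L1072T/L1168I-GFP were measured in stably expressing HEK293 cells treated with compound at 1–30 µM or vehicle. GFP fluorescence in cell lysates was normalized to total protein by bicinchoninic acid assay. Values are expressed as % of vehicle-treated cells.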

The target is the same in series [4]. The experiment in a line: Binding affinity to human EGFP-tagged NTD-deleted NPC1L1 L1072T/L1168I mutant expressed in HEK293 cells assessed as protein stabilization after 24 hrs by fluorescence assay. Put shortly:
as §2

The structures appear in SMILES notation. Active and inactive are the calls of the source. The calls are words filed in the database; no cut-off is given here.

As to `CCCCNC(=O)c1ccc2c(c1)c1c(c(=O)n2CCCC)CCCCC1`, the Activity was 18% in series [1] and 0% in series [2].
Take `CCCCn1c(=O)c2c(c3cc(C(=O)NC(C)C)ccc31)CCCCC2`: the Activity was 25% in series [1] and 0% in series [2].
Regarding `CCCCn1c(=O)c2c(c3cc(C(=O)NC4CCCCC4)ccc31)CCCCC2`, the Activity in series [1] stood at 5%; in series [2], 2%.
Take `CCN(CC)C(=O)c1ccc2c(c1)c1ccccc1c(=O)n2Cc1ccccc1`: the Activity in series [1] amounted to 0%.
For the compound `CCCCn1c(=O)c2ccccc2c2cc(C(=O)NC)ccc21`, the Activity in series [1] turned out to be 24%; in series [2] it was 1%.
Take `CCCCn1c(=O)c2c(c3cc(C(=O)NC(C)(C)C)ccc31)CCCCC2`: the Activity in series [1] turned out to be 1%.
Still for that read-out and setting: then `CCN(CC)C(=O)c1ccc2c(c1)c1ccccc1c(=O)n2C`, with 0%.
As to `CCCCn1c(=O)c2c(c3cc(C(=O)NC4CCCC4)ccc31)CCCCC2`, the Activity came to 16% in series [1] and 6% in series [2].
With `CCCC(=O)N1CC2=C(CCCC2)c2cc(C(=O)N(CC)CC)ccc21`, in series [1], the Activity was found to be 1%.
Still for that read-out and setting: then `CCCCn1c(=O)c2ccccc2c2cc(C(N)=O)ccc21`, with 0%.
On to `CCN(C(=O)c1ccc2c(c1)c1c(c(=O)n2Cc2ccccc2)CCCCC1)C1CC1`, for which the Activity stood at 14% in series [1] and 0% in series [2].
For `CCCCn1c(=O)c2c(c3cc(C(=O)N(CC)CC)ccc31)CCCC2`, the Activity in series [1] worked out at 42%; in series [2], 2%.
For `CCCCn1c(=O)c2ccccc2c2cc(C(=O)N3CCCCC3)ccc21`, in that order: 47% and 0%.
With `CCCCn1c(=O)c2c(c3cc(C(=O)N(C)C)ccc31)CCCCC2`, the Activity in series [1] came out at 2%.
Regarding `CCCCN1C(=O)CCc2cc(C(=O)N(CC)CC)ccc21`, the Activity in series [1] is 1%.
Consider `CCN(C(=O)c1ccc2c(c1)c1c(c(=O)n2C(C)C)CCCCC1)C1CC1`, for which the Activity entry in the series with HEK293 was “Toxic”; in series [2] it was 0%.
Regarding `CCN(C(=O)c1ccc2c(c1)c1c(c(=O)n2CCO)CCCCC1)C1CC1`, the Activity in series [1] came out at 0%.
On to `CCCCn1c(=O)c2c(c3cc(C(=O)NCCC)ccc31)CCCCC2`, for which the figures for the Activity in series [1] and in series [2] were 36% and 0%, respectively.
`CCCCN(CCCC)C(=O)c1ccc2c(c1)c1ccccc1c(=O)n2CCCC`: the results for the Activity entry (in the series on HEK293; in series [2]) were “Toxic” and 18%, respectively.
With `CCCCn1c(=O)c2c(c3cc(C(=O)Nc4ccccc4)ccc31)CCCCC2`, in series [1], the Activity was found to be 0%.
Turning to `CCCCn1c(=O)c2c(c3cc(C(=O)N(C)C4CC4)ccc31)CCCCC2`, the Activity came out at 21% in series [1] and 1% in series [2].
For `CCCCn1c(=O)c2c(c3cc(C(N)=O)ccc31)CCCCC2`, the Activity in series [1] was determined as 0%.
As for `CCN(CC)C(=O)c1ccc2[nH]c(=O)c3ccccc3c2c1`, the Activity in series [1] came out at 0%.
Consider `CCN(C(=O)c1ccc2c(c1)c1c(c(=O)n2C)CCCCC1)C1CC1`, for which the Activity in series [1] came to 0%.
Same read-out and setting: the value for `CCCCn1c(=O)c2c(c3cc(C(=O)NCCO)ccc31)CCCCC2` was 0%.
With `CCN(CC)C(=O)c1ccc2c(c1)c1ccccc1c(=O)n2Cc1ccc(OC)cc1`, the Activity in series [1] was 18%; in series [2] it was 0%.
`CCCCCn1c(=O)c2c(c3cc(C(=O)N(CC)C4CC4)ccc31)CCCCC2`: the Activity in series [1] came to 35%; in series [2], 3%.
`CCCn1c(=O)c2c(c3cc(C(=O)N(CC)C4CC4)ccc31)CCCCC2`: the Activity in series [1] is 39%; in series [2], 0%.
For the compound `CCCCn1c(=O)c2c(c3cc(C(=O)NC)ccc31)CCCCC2`, the results for the Activity in series [1] and in series [2] were 23% and 0%, respectively.
Regarding `CCN(CC)C(=O)c1ccc2c(c1)c1ccccc1c(=O)n2CC(=O)N(C)C`, the Activity in series [1] was found to be 0%.
With `CCN(C(=O)c1ccc2[nH]c(=O)c3c(c2c1)CCCCC3)C1CC1`, the outcome in series [3] and in series [4] was Active. In addition, in series [1], the Activity was 0%.
`CCCCn1c(=O)c2c(c3cc(C(=O)N(CC)CC)ccc31)CCC2`: the Activity is 15% in series [1] and 1% in series [2].
Turning to `CCCCn1c(=O)c2ccccc2c2cc(C(=O)N(C)C)ccc21`, the Activity in series [1] came out at 4%.
`CCCCn1c(=O)c2ccccc2c2cc(C(=O)NCc3ccccc3)ccc21`: the Activity in series [1] amounted to 0%.
For `CCCCn1c(=O)c2c(c3cc(C(=O)N(CC)CC)ccc31)CCCCC2`, the values for the Activity in series [1] and in series [2] were 42% and 14%, respectively.
For the compound `CCCCn1c(=O)c2ccccc2c2cc(C(=O)N(CCO)CCO)ccc21`, the Activity in series [1] turned out to be 0%.
As to `CCCCn1c(=O)c2ccccc2c2cc(C(=O)NC3CCCCC3)ccc21`, the Activity came out at 11% in series [1] and 3% in series [2].
In the case of `CCCCn1c(=O)c2ccccc2c2cc(C(=O)N3CCOCC3)ccc21`, the Activity in series [1] was 0%.
On to `CCCCn1c(=O)c2c(c3cc(C(=O)NC4CC4)ccc31)CCCCC2`, for which the Activity in series [1] was 49%; in series [2], 3%.
On to `CCCCN1C(=O)c2ccccc2Oc2cc(C(=O)N(CC)CC)ccc21`, for which the Activity in series [1] worked out at 3%.
As to `CCCCn1c(=O)c2c(c3cc(C(=O)NCC)ccc31)CCCCC2`, the Activity in series [1] is 28%; in series [2], 0%.
Take `CCCCn1c(=O)c2ccccc2c2cc(C(=O)NC3CCCC3)ccc21`: in series [1], the Activity was 0%.
`CCCCn1c(=O)c2ccccc2c2cc(C(=O)N(CC)CC)ccc21`: the Activity in series [1] turned out to be 45%; in series [2] it was 1%.
Take `CCCCn1c(=O)c2ccccc2c2cc(C(=O)N(CCC)CCC)ccc21`: the Activity stood at 50% in series [1] and 14% in series [2].
Consider `CCCCn1c(=O)c2c(c3cc(C(=O)N4CCCC4)ccc31)CCCCC2`, for which the Activity amounted to 33% in series [1] and 1% in series [2].
As for `CCN(CC)C(=O)c1ccc2c(c1)c1ccccc1c(=O)n2CC`, in series [1], the Activity was 4%.
For `CCN(C(=O)c1ccc2c(c1)c1c(c(=O)n2CCOC)CCCCC1)C1CC1`, the Activity in series [1] is 0%.
Regarding `CCCCn1c(=O)c2ccccc2c2cc(C(=O)NC3CC3)ccc21`, the Activity in series [1] came to 55%; in series [2], 14%.
Consider `CCN(CC)C(=O)c1ccc2c(c1)c1ccccc1c(=O)n2CC(=O)O`, for which the Activity in series [1] stood at 0%.
On to `CCCCn1c(=O)c2ccccc2c2cc(C(=O)NC(C)(C)C)ccc21`, for which the Activity in series [1] came out at 41%; in series [2], 11%.
`CCN(C(=O)c1ccc2c(c1)c1c(c(=O)n2CC)CCCCC1)C1CC1`: the result in series [3] and in series [4] was Active. Besides, the Activity in series [1] was 7%.
With `CCCCn1c(=O)c2ccccc2c2cc(C(=O)NC(C)C)ccc21`, the Activity in series [1] was determined as 49%; in series [2] it was 0%.
Turning to `CCN(CC)C(=O)c1ccc2c(c1)c1ccccc1c(=O)n2CCCC(=O)O`, the Activity in series [1] was 0%.
For the compound `CCCCn1c(=O)c2c(c3cc(C(=O)N(CC)CC)ccc31)CCCCCC2`, the Activity in series [1] was found to be 44%; in series [2], 5%.
`CCN(CC)C(=O)c1ccc2c(c1)c1ccccc1c(=O)n2CCCC(=O)N(C)C`: in series [1], the Activity was 0%.
